An excerpt weighted towards active compounds, which were near 2% of everything screened.
XiGFP reactiv: activators of inactive X chromosome reactivation, primary screen, imaging, XiGFP fibroblasts, GFP high-content imaging, set 2 | XiGFP mouse fibroblasts, % GFP-positive cells imaging, 3 d; cells co-treated with 5-aza-dC sensitizer; scaled so ellipticine positive control = 100% | activation, % at 7.58 µM | 360,000 tested, 0.055% active | AID 743238, 2013;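 active means mean normalized replicate activation at least 10% and every replicate at or above 10%; inconclusive means only one of the two criteria met; inactive means mean below 10% and not all replicates reach 10%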
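Assay system: SV40-immortalized XiGFP fibroblast cells, line 68-5-11; buffer or medium: DMEM plus 5-aza-dC sensitizer; compound: one concentration, pinned; timing: compounds 3 days, fix/stain 15 min at room temperature; benchmarks: positive control ellipticine, 6 µM final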
S100A4 MyoIIA: inhibitors of S100A4-myosin IIA peptide binding, primary screen, biochemical, fluorescence polarization, TAMRA-MyoIIA peptide; Protein S100-A4 (Homo sapiens), P26447; 360,000 tested, 0.14% active; inhibition, % at 10.7 µM;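 active means mean inhibition of at least 70% across replicates, with every replicate also reaching that level; inconclusive means mean inhibition reaches 70% but some replicates fall short; inactive means mean inhibition below 70%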
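Test system: S100A4 monomer protein; Medium: HEPES pH 7.2 with CaCl2, KCl, NaCl, DTT, Triton; Probe or stimulus: TAMRA-labelled myosin IIA heavy-chain peptide probe, 5 nM; Doses: one dose per compound; Times: polarization read 5 min after assay mix addition, stable 5–60 min; Benchmarks: neutral control DMSO, positive control TFP.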
DENV2 CPE: inhibitors of DENV2 cytopathic effect, primary screen, cell-based, plate reader, single concentration. DENV2-infected cells, cytopathic effect rescue. 350,000 tested, 1.7% active. CPE inhibition, % at 9.99 µM; in the data active means CPE inhibition above about 20%, passing the limit was not always enough; inconclusive means no clear call, values can overlap the other calls; tested in BHK-21 cells
E-selectin induc: E-selectin induction in HUVECs, primary screen, imaging, HUVEC, immunofluorescence imaging, single point; P16581; AID 686992, 2013; normalized: neutral wells 0, TNF-alpha wells 100; activation, % at 7.58 µM; 260,000 tested, 0.37% active;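 active means mean E-selectin-positive cell signal at least 10% of the positive control, reached in at least 60% of replicates, without over 20% cell loss; inconclusive means no rule given, readout overlaps actives, possibly toxicity-flagged; inactive means the rest, including those meeting only one limit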
Target sequence (P16581 whole entry, looked up): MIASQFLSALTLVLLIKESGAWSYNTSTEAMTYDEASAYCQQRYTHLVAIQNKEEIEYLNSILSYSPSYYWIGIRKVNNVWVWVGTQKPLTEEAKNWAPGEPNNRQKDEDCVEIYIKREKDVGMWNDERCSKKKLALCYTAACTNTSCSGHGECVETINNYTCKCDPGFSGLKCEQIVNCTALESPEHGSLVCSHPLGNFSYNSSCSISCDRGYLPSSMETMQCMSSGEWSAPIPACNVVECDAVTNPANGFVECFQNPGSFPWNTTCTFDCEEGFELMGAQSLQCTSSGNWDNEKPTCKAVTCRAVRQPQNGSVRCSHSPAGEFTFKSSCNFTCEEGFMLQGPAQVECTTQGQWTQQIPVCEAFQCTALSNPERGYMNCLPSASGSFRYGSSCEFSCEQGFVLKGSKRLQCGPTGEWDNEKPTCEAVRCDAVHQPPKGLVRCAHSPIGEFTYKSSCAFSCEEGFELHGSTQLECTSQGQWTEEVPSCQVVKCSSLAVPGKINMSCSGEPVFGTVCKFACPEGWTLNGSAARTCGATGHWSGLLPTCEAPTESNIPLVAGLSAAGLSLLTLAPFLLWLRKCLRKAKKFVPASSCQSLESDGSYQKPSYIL
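Read-out: % PE-positive cells | Test system: HUVEC | Doses: One compound dose added by pin transfer | Buffer or medium: EGM-2 over gelatin coat | Signal: Immunofluorescence imaging | Benchmarks: TNF-alpha, DMSO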
Large screens that a line does not name were inactive; ! = not active in a repeat.

C[C@@H]1CN([C@@H](C)CO)C(=O)c2cc(NS(=O)(=O)c3ccccc3)ccc2O[C@@H](C)CCCCO[C@@H]1CN(C)Cc1ccncc1	DENV2 CPE 49 (no result: E-selectin induc)
CC(=O)O[C@H]1CC[C@@]2(C)[C@@H](CC[C@H]3[C@@H]4CC[C@H](C(C)O)[C@@]4(C)CC(=O)[C@@H]32)C1 (stereo partly drawn)	DENV2 CPE 37
CCCOc1cccc(C(=O)Nc2ccc(CN3CCOCC3)cc2)c1	DENV2 CPE 25.3 (no result: E-selectin induc)
Cc1ccc(SC[C@H](Cc2ccccc2)N2CC[C@@H](C)CCC2=O)cc1	DENV2 CPE 94
O=S(=O)(NCc1ccc(F)cc1)c1ccccc1Br	DENV2 CPE 31
O=C(Nc1ccnc(-c2ccncc2)n1)c1ccc(Cl)cc1	none (no result: E-selectin induc)
C[C@H](CO)N1C[C@H](C)[C@@H](CN(C)Cc2ccccc2)Oc2c(NC(=O)CCC(F)(F)F)cccc2C1=O	none (no result: S100A4 MyoIIA, DENV2 CPE, E-selectin induc)
C[C@H](CO)N1C[C@H](C)[C@@H](CN(C)Cc2ccc(C(=O)Nc3ccccc3N)cc2)Oc2ccc(NC(=O)Nc3cccc4ccccc34)cc2C1=O	none
COc1ccc(CCCc2nc3ccccc3[nH]2)cc1	XiGFP reactiv 30
CC(=O)NCc1ccc(C(=O)COC(=O)COc2ccccc2)s1	none
CC(C)(C)OC(=O)N1CCC(NC(=O)c2nc[nH]c2C(=O)NC2CCN(C(=O)OC(C)(C)C)CC2)CC1	none
Nc1ccccc1S(=O)(=O)C(F)F	none
O=S(=O)(NCc1ccccc1)c1ccc(F)cc1Br	none
CCOC(=O)C1=CN(Cc2cccc(Br)c2)S(=O)(=O)N(C)C1C (stereo not drawn)	DENV2 CPE 37
O=S(=O)(c1ccc(-c2nnco2)cc1)N1CCCCC1	none (no result: E-selectin induc)
CCO[C@H]1OC(C(=O)NC2CC2)=C[C@@H](c2ccc(C(F)(F)F)cc2)[C@@H]1CCCO	DENV2 CPE 24.8!
CCCN(C)C[C@H]1Oc2ncc(Br)cc2C(=O)N([C@H](C)CO)C[C@@H]1C	none
CCOc1ccc(/C=N/NC(=O)c2ccccc2O)cc1CN1CC2CC(C1)c1cccc(=O)n1C2 (stereo not drawn)	DENV2 CPE 58.1 (no result: XiGFP reactiv, E-selectin induc)
O=C(C[C@H]1C[C@@H]2c3cc(NC(=O)c4ccc5c(c4)OCO5)ccc3O[C@@H]2[C@H](CO)O1)NC1CCCC1	none
COC(=O)C1=COC(OC2OC(CO)C(O)C(O)C2O)C2C(C)CC(=O)C12 (stereo not drawn)	none (no result: XiGFP reactiv, E-selectin induc)
O=C(c1ccccc1)N1C[C@@H]2[C@H](c3ccccc31)[C@H](CO)N2C(=O)c1cccc(F)c1	DENV2 CPE 26
O=C(C[C@@H]1CC[C@H]2[C@@H](COC[C@H](O)CN2C(=O)c2ccncc2)O1)Nc1ccc(-c2ccccc2)cc1	DENV2 CPE 27.7
COCC(=O)Nc1ccc2c(c1)C(=O)N(C)C[C@@H](OC)[C@@H](C)CN(C(=O)Cc1cccnc1)[C@@H](C)CO2	none
O=C(C[C@@H]1C=C[C@@H](NS(=O)(=O)c2cccc(F)c2)[C@@H](CO)O1)NCc1ccc2c(c1)OCO2	S100A4 MyoIIA 83.4
COC(=O)C1=CO[C@@H](O[C@@H]2O[C@H](CO)[C@@H](O)[C@H](O)[C@H]2O)C2C1CC(O)O[C@H]2C (stereo partly drawn)	DENV2 CPE 23.1
NC(=O)c1ccccc1NC(=O)CCN1C(=O)c2ccccc2C1=O	none (no result: XiGFP reactiv, DENV2 CPE, E-selectin induc)
CC(C)C#Cc1cnc2c(c1)C(=O)N([C@H](C)CO)C[C@@H](C)[C@@H](CN(C)C(=O)Nc1cccc(F)c1)O2	none
Cc1ccc(C(=O)N[C@@H](C)CN2C3=NC[C@H](C(C)C)N3C[C@H]2Cc2ccc(O)cc2)cc1Br	DENV2 CPE 106
Cc1nnsc1C(=O)NNC(=O)c1ccc(C(F)(F)F)cc1	none
O=C(NCCN1CCC(n2c(=O)[nH]c3ccccc32)CC1)c1ccccc1	DENV2 CPE 20.2
Cc1ccccc1S(=O)(=O)N1CC[C@@H]2[C@H]1c1cc(Br)ccc1N(C)[C@H]2CO	DENV2 CPE 66 (no result: S100A4 MyoIIA)
Cc1noc(C)c1NC(=O)Nc1ccc2c(c1)C(=O)N([C@@H](C)CO)C[C@H](C)[C@@H](CN(C)C(=O)CCCN(C)C)OCCCC[C@H](C)O2	none
Cn1nc(C(=O)N2CCC(C(N)=O)CC2)c2c1-c1ccccc1SC2	DENV2 CPE 24.5
Cn1nc(C(=O)NC2CCCCC2)c2c1-c1ccccc1SC2	none
COc1ccc(CN(C)C[C@H]2Oc3ccc(NC(=O)c4ccncc4)cc3C(=O)N([C@H](C)CO)C[C@@H]2C)cc1	E-selectin induc 47
O=c1[nH]c(=O)n(C2OC(CO)C(O)C(O)C2O)cc1F (stereo not drawn)	DENV2 CPE 68.1 (no result: XiGFP reactiv, E-selectin induc)
N#C[C@H]1N[C@H](CO)[C@H]1c1ccc(C#Cc2ccc(F)cc2)cc1	DENV2 CPE 55
COc1ccc(NC(=O)c2cc(-c3ccc(F)cc3OC)n[nH]2)c(C)c1	DENV2 CPE inconclusive
CCCNC(=O)Nc1ccc2c(c1)C(=O)N(C)C[C@@H](OC)[C@H](C)CN(S(C)(=O)=O)[C@@H](C)CO2	none
Cn1cnc(S(=O)(=O)N2CCCCN3[C@H](CO)[C@@H](c4ccc(-c5ccccc5)cc4)[C@H]3C2)c1	DENV2 CPE 26
O=[N+]([O-])c1cccc(C(=S)N2CCCC2)c1	none (no result: E-selectin induc)
CCCCCNC(=O)c1[nH]c(C(F)(F)F)nc1-c1ccccc1	DENV2 CPE 28.1 (no result: E-selectin induc)
C[C@H](CO)N1C[C@H](C)[C@@H](CN(C)C(=O)Nc2ccccc2)Oc2c(NC(=O)c3ccncc3)cccc2C1=O	DENV2 CPE 42!
C[C@@H]1CN([C@@H](C)CO)C(=O)c2cc(NS(=O)(=O)c3ccccc3)ccc2O[C@@H](C)CCCCO[C@@H]1CN(C)CC1CCCCC1	DENV2 CPE 55
C[C@@H]1CN([C@@H](C)CO)C(=O)c2cc(NC(=O)Cc3ccccc3)ccc2O[C@@H](C)CCCCO[C@H]1CN(C)C(=O)Nc1ccccc1	none (no result: E-selectin induc)
COc1cc(/C=C/C(=O)N2CCN(c3n[nH]c(=O)[nH]c3=O)CC2)cc(OC)c1OC	none (no result: E-selectin induc)

Compound activity as filed in PubChem.
